High-throughput results deposited in PubChem BioAssay by Sanford-Burnham Center for Chemical Genomics.
PfG6PD inh: PfG6PD (Plasmodium falciparum) enzyme inhibition; PfGluPho enzyme, NADPH resazurin-diaphorase fluorescence; inhibition, % at 20 µM; 0.78% of 350,000 active; AID 504690;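 active means inhibition reaching at least a set limit at 20 µM in the primary screen, cut at about 59% in these data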;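 further: 0% = DMSO wells with substrate and 100% = DMSO wells lacking glucose-6-phosphate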
Diaphorase inh: inhibits diaphorase or chemically oxidizes, flagging diaphorase assay artifacts; diaphorase resazurin-to-resorufin fluorescence, NADH, 16 min; bacterial (C. kluyveri) enzyme, not human; inhibition, % at 20 µM; 0.69% of 190,000 active; AID 1217;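 active means primary screen inhibition at 20 µM above a set limit, cut at about 50% in these data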;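 further: plate controls were DMSO with full reaction for no effect and wells lacking NADH for full effect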
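Assay system: diaphorase enzyme from Clostridium kluyveri; Input: enzyme working solution with 0.14 U/mL diaphorase; Timing: 16 min at room temperature; Technique: resorufin fluorescence, excitation 544 nm, emission 590 nm; Benchmarks: positive control minus NADH, DMSO neutral control.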
G6PDH counter: L. mesenteroides G6PDH inhibition counter-screen. Purified L. mesenteroides G6PDH, diaphorase/resazurin coupled fluorescence, 45 min. inhibition, % at 5 µM. 0.12% of 200,000 active; in the data active means inhibition above about 50%
HKDC1 inhibitor: HKDC1 (human) hexokinase inhibition; Q2TB90; recombinant HKDC1, G6PDH/diaphorase resazurin coupled fluorescence; inhibition, % at 20 µM; 0.16% of 340,000 active;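 active means inhibition above about 35% when tested at 20 µM, limit read from the data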;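 further: plate controls were DMSO wells with enzyme for no effect and DMSO wells lacking enzyme for full effect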
Target sequence (Q2TB90 whole entry, looked up): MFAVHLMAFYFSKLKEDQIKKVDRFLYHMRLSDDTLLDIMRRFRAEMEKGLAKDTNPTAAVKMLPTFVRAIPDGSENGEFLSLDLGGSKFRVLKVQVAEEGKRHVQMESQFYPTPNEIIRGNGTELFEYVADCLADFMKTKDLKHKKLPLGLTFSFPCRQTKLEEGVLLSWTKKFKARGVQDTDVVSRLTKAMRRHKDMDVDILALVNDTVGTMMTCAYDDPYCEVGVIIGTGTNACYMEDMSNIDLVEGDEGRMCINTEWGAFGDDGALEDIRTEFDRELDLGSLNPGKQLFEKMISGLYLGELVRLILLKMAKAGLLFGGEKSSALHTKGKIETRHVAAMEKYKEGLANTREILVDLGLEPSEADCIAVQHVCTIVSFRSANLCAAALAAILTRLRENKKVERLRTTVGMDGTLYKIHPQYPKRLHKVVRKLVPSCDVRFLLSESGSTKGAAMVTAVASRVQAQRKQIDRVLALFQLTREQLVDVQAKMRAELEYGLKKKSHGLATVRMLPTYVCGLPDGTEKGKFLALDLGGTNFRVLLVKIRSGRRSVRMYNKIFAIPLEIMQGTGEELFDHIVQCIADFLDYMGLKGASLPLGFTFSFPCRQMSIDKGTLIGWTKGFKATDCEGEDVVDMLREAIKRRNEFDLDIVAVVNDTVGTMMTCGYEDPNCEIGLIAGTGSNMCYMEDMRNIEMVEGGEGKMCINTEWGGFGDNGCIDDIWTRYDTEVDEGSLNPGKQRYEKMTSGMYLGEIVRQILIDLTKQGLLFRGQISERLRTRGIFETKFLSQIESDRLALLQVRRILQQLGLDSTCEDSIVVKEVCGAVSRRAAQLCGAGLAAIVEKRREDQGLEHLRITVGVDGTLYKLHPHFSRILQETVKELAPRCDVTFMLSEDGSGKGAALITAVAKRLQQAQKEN
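Material – in-house recombinant HK5 (HKDC1) enzyme · Quantity – HKDC1 at 5 µg/mL · Buffer or medium – pH 8.0 Tris buffer with 10 mM MgCl2 · Reagent – glucose with 1 mM ATP · Dosing – single 20 µM dose · Times – reaction time 90 min, room temperature, protected from light · Technique – resorufin fluorescence at 613 nm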
HKDC1 act conf2: confirmation of human HKDC1 activators | shares compounds with HKDC1 inhibitor | recombinant HKDC1, G6PDH/diaphorase resazurin fluorescence; stronger effect = lower value | inhibition, % at 20 µM | 14% of 740 active;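 active means inhibition at or below a set negative limit, negative inhibition meaning the enzyme was activated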
* hit, by the source's call; nt = no result given. Shown are actives, neighbours in structure and some others; about 1.2% of the full set was active somewhere.

SMILES	PfG6PD inh	Diaphorase inh	G6PDH counter	HKDC1 inhibitor	HKDC1 act conf2
O=c1cc(O)c2sc(Nc3ccc(F)c(Cl)c3)nc2[nH]1	17	44	11	46*	-20
CC(C(=O)O)N1C(=O)/C(=C/C=C/c2ccco2)SC1=S (centres undefined)	56	42	17	56*	5
CCc1ccc(S(=O)(=O)Nc2ccc(O)c3ccccc23)cc1	10	nt	nt	44*	20
COc1ccc2c(c1)CN(C)S(=O)(=O)c1ccccc1-2	-14	nt	nt	-1	nt
O=C(NCc1ccco1)Nc1cccc(-c2ccccc2)c1	0	nt	nt	-8	nt
Cc1cccc(C)c1NC(=O)CNC(=O)CCNC(=O)c1ccco1	4	nt	nt	0	nt
COc1ccc(S(=O)(=O)N2CCOCC2)cc1NC(=O)c1cccs1	-7	nt	nt	-6	nt
O=c1[nH]c2ccccc2c(O)c1O	75*	72*	15	-10	nt
Oc1ccc(CN2CCCc3ccccc32)c2cccnc12	19	77*	-14	-12	nt
O=S(=O)(c1ccccc1)c1cc(O)ccc1O	16	20	15	19	nt
COc1ccc(S(N)(=O)=O)cc1C(=O)OCC(=O)N1CCCC(C)C1 (centres undefined)	0	nt	nt	-2	nt
COc1ccc(Cn2c(C)nc3c(c2=O)c2nc4ccccc4nc2n3Cc2ccco2)cc1	36	nt	nt	33	-10
COc1cc(/C=C2\SC(=O)N(c3ccc(Cl)cc3)C2=O)cc([N+](=O)[O-])c1O	16	82*	5	44*	-27
CC(C)c1ccc(C(=O)Nc2nnc(S(=O)(=O)N3CCCCC3)s2)cc1	-20	nt	nt	-1	nt
O=C(CSc1ncccn1)N/N=C/c1cccc(OC2CSC2)c1	14	-2	8	-7	nt
Nc1nc(COc2ccc(F)cc2Cl)nc(N2CCCCC2)n1	14	7	-3	2	nt
Clc1ccccc1C1Nc2cccc3cccc(c23)N1	21	nt	nt	11	nt
CCOC(=O)c1c(NC(=S)Nc2ccc(Cl)cc2)sc(C)c1C	-2	8	4	-9	nt
COc1ccc(NC(=O)c2ccc(-c3ccc([N+](=O)[O-])cc3)o2)cc1OC	29	30	-2	5	nt
O=C(N/N=C/c1ccc(O)cc1)c1ccc(NC(=O)c2ccccc2Br)cc1	0	-3	3	4	nt
Cc1cc(/C=C2\C(=N)N3N=C(c4ccco4)SC3=NC2=O)c(C)n1Cc1ccccc1	-22	nt	nt	15	nt
CCOC(=O)c1cc2c(=Cc3ccc(N(C)C)cc3)c3ccccc3n2[n+]1C	50	nt	nt	37*	-8
CCN(CC)CCCN1C(=O)C(O)=C(C(=O)c2cc3ccccc3o2)C1c1ccccn1 (centres undefined)	9	13	5	-3	nt
CNC(=O)c1cccc(NC(=O)CCCNC(=O)c2ccc(Cl)cc2)c1	11	nt	nt	-4	nt
COc1cc(N/N=C/c2ccc(N(C)C)cc2)ncn1	11	0	13	-6	nt
SMILES	PfG6PD inh	Diaphorase inh	G6PDH counter	HKDC1 inhibitor	HKDC1 act conf2
CN1C(=O)/C(=C/c2ccccc2OCc2ccc(C(=O)O)cc2)NC1=S	-27	58*	13	8	nt
Cc1ccc(C)c(-n2c3nc(=O)[nH]c(=O)c-3cc3cc([N+](=O)[O-])ccc32)c1	48	67*	33	47*	39
COc1ccc(CC(=O)N(Cc2ccccc2)c2ccc(C)cc2)cc1S(=O)(=O)N1CCOCC1	9	nt	nt	33	-30
Oc1ccc2ccccc2c1/C=N/c1nccs1	21	31	49	37*	29
CC1CCCC(NC(=O)Cn2cc(C(F)(F)F)cc(Cl)c2=O)C1C (centres undefined)	7	nt	nt	-5	nt
S=c1[nH]ncn1/N=C/c1cccc(Oc2ccccc2)c1	21	85*	8	-3	nt
COc1ccc(NC(=O)c2ccc3ccccc3c2)cc1	9	nt	nt	-5	nt
N#CC1(NC(=O)CSc2nnc(Nc3ccccc3F)s2)CCCC1	0	nt	nt	-3	nt
CC(=NNC(=S)N1CCN(C2CCCCCC2)CC1)c1ccccn1	42	nt	nt	-42	-40*
O=C(NNC(=S)Nc1ccc(Cl)c(Cl)c1)c1ccccn1	-8	-10	-9	-57	-74*
